By logD is commonly meant the decadic logarithm of the distribution of all forms, ionised or not, between an organic phase and buffer at a given pH. High values mean a more lipophilic compound, low ones a more hydrophilic compound.

Our source for the Activity and logD values is ChEMBL document CHEMBL1152488, “Synthesis and evaluation of pyrido[1,2-a]pyrimidines as inhibitors of nitric oxide synthases” (Eur J Med Chem, 2009).

Data set [1] concerns the target T1, Nitric oxide synthase 3 (Bos taurus) (UniProt P29473).
T1 sequence (whole entry): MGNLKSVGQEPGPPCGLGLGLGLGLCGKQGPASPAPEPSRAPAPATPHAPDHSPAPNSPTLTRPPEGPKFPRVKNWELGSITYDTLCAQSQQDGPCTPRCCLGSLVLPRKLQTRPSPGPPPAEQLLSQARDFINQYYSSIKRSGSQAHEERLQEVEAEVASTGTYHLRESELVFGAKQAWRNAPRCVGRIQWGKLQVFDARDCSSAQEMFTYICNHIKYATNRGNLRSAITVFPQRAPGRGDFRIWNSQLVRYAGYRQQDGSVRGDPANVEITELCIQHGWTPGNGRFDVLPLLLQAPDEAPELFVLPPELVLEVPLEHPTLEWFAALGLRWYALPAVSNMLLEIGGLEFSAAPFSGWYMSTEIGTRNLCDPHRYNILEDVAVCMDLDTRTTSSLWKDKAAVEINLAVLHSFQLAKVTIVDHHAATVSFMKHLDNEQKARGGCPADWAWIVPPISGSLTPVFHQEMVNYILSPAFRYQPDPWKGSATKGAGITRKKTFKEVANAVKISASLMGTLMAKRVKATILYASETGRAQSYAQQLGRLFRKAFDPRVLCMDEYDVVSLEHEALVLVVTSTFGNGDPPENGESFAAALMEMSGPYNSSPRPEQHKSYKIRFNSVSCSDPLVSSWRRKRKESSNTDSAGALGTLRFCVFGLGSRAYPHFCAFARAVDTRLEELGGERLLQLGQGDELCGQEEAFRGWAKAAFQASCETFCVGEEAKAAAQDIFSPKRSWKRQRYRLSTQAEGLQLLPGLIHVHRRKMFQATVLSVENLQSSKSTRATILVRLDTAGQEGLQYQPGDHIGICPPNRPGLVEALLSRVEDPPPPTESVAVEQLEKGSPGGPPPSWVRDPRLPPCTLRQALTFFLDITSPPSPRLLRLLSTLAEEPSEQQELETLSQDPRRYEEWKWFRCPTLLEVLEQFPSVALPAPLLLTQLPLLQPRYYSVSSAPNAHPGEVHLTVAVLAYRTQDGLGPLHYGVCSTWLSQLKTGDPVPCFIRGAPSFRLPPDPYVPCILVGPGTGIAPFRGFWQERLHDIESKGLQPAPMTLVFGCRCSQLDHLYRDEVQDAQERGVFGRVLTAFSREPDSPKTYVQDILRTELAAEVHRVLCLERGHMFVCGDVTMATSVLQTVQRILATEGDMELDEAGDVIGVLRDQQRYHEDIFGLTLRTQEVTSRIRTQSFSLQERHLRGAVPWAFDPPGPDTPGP
Kind of data set: Inhibition of bovine eNOS expressed in insect Sf9 cells assessed as residual activity at 100 uM by Griess assay relative to control. The method in brief:
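Bovine eNOS from Sf9 cells. Reaction: triethanolamine buffer pH 7.5, 0.5 mM Ca2+, 10 µg/ml CaM, 10 µM H4B, FAD, FMN, 0.5 mM NADPH, 1 mM L-arginine, with 100 µM compound, 20 min at 37 °C. After NADPH removal by LDH/pyruvate, nitrite measured by Griess at 543 nm. Expressed as % residual activity versus 1% DMSO control, 5 experiments.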
(Nitrite, measured by Griess reagent, commonly stands in for NO production.)

In data set [2] the target is T2, Nitric oxide synthase, inducible (Mus musculus) (UniProt P29477).
T2 sequence (whole entry): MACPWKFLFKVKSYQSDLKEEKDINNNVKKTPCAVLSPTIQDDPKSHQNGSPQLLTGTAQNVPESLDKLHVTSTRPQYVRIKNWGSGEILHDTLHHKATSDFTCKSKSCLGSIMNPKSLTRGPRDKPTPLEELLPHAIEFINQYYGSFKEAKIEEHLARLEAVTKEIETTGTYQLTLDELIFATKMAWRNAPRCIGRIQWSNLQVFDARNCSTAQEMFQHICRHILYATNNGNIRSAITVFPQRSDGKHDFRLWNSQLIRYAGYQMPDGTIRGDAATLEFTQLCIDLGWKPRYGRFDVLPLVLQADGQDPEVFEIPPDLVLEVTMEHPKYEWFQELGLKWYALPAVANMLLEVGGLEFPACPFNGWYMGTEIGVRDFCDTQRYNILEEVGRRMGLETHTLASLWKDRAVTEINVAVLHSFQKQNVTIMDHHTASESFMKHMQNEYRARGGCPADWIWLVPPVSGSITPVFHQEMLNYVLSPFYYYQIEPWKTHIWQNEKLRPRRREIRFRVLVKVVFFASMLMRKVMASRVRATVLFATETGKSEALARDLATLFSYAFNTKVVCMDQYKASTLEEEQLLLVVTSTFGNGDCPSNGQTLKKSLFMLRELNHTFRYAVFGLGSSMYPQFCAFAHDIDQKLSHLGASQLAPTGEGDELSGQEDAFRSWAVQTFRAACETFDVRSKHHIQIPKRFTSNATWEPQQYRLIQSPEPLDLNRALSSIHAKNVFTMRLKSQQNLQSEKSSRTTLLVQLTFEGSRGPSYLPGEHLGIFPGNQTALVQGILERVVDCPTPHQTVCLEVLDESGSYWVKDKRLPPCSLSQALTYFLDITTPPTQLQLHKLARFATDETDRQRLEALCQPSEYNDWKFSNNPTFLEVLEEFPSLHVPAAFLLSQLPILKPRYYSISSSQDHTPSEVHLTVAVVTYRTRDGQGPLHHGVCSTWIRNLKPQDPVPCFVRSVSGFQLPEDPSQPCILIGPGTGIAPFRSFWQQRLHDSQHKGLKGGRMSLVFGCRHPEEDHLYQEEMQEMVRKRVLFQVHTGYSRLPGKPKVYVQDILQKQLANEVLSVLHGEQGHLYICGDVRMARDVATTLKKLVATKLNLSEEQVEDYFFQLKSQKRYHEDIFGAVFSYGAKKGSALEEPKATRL
The data set is described as follows: Inhibition of mouse iNOS expressed in insect Sf9 cells assessed as residual activity at 100 uM by Griess assay relative to control. In outline:
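Murine iNOS produced in Sf9 insect cells. Buffer: 50 mM triethanolamine pH 7.5, 1 mM CHAPS, 10 mM 2-mercaptoethanol, 0.5 mM EDTA. Additions: 1 mM Mg2+, 5 µM FAD, 5 µM FMN, 0.5 mM NADPH, 10 µM H4B, 10 µg/ml CaM, 1 mM L-arginine. Compound at 100 µM final, 37 °C for 20 min. NADPH removed with LDH/pyruvate, then Griess read at 543 nm. Values are % of 1% DMSO control, 5 experiments.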

A short description of data set [3]: Lipophilicity, log D at pH 7.4 by HPLC method. Particulars: buffer.
Data set [4] addresses Nitric oxide synthase, inducible (Homo sapiens) (UniProt P35228). Kind of data set: Inhibition of human iNOS expressed in insect Sf9 cells assessed as residual activity at 100 uM by Griess assay relative to control. The method in brief: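 Human iNOS made in Sf9 cells, incubated at 37 °C for 20 min in 50 mM triethanolamine pH 7.5 with 1 mM Mg2+, FAD/FMN 5 µM each, 0.5 mM NADPH, 10 µM H4B, CaM and 1 mM L-arginine. Compound 100 µM final. NADPH cleared with lactate dehydrogenase/pyruvate before Griess reaction (543 nm). Residual activity relative to 1% DMSO control; mean of 5 experiments.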

Data set [5] deals with T3, Nitric oxide synthase 3 (Homo sapiens) (UniProt P29474).
T3 sequence (whole entry): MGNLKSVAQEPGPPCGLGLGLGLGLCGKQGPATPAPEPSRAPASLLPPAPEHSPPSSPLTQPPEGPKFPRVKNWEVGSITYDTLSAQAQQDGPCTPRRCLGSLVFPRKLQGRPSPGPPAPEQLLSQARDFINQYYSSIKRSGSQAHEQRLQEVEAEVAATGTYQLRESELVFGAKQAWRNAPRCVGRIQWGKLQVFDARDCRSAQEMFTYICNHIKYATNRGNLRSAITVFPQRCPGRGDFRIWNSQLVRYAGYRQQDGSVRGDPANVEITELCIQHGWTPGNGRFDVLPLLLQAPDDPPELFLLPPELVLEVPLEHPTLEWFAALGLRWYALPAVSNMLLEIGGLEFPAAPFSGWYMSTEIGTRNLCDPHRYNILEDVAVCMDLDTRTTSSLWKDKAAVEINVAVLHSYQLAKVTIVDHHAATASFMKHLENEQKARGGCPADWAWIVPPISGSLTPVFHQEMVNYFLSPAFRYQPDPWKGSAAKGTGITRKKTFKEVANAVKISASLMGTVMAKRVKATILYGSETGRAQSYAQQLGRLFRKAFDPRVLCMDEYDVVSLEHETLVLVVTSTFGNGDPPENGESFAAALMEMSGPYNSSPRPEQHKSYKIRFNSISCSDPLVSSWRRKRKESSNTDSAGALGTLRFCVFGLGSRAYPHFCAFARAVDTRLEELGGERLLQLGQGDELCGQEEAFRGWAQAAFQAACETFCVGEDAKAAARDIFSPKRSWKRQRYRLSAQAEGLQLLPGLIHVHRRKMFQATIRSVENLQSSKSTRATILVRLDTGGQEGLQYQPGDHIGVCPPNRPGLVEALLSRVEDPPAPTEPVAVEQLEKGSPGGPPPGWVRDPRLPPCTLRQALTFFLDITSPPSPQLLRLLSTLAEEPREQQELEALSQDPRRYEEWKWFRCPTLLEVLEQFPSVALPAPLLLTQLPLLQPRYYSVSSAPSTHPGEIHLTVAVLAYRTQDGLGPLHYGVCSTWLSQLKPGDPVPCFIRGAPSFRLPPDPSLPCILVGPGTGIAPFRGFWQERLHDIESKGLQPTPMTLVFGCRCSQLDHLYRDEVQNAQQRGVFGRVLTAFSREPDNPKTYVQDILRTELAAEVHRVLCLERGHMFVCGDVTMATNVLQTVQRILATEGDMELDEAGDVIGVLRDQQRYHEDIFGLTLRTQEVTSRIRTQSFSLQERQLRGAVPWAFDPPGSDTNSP
Kind of data set: Inhibition of human eNOS assessed as residual activity at 100 uM by Griess assay relative to control. In outline:
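Human eNOS expressed in Pichia pastoris. Incubated 20 min at 37 °C in triethanolamine pH 7.5 with 0.5 mM Ca2+, CaM, H4B 10 µM, FAD/FMN 5 µM, NADPH 0.5 mM, L-arginine 1 mM and compound at 100 µM final. Nitrite read by Griess (543 nm) after LDH/pyruvate NADPH removal; % of 1% DMSO control from 5 experiments.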

The structures appear in SMILES notation.

Nitric oxide synthase, inducible (Homo sapiens), sequence (P35228 whole entry): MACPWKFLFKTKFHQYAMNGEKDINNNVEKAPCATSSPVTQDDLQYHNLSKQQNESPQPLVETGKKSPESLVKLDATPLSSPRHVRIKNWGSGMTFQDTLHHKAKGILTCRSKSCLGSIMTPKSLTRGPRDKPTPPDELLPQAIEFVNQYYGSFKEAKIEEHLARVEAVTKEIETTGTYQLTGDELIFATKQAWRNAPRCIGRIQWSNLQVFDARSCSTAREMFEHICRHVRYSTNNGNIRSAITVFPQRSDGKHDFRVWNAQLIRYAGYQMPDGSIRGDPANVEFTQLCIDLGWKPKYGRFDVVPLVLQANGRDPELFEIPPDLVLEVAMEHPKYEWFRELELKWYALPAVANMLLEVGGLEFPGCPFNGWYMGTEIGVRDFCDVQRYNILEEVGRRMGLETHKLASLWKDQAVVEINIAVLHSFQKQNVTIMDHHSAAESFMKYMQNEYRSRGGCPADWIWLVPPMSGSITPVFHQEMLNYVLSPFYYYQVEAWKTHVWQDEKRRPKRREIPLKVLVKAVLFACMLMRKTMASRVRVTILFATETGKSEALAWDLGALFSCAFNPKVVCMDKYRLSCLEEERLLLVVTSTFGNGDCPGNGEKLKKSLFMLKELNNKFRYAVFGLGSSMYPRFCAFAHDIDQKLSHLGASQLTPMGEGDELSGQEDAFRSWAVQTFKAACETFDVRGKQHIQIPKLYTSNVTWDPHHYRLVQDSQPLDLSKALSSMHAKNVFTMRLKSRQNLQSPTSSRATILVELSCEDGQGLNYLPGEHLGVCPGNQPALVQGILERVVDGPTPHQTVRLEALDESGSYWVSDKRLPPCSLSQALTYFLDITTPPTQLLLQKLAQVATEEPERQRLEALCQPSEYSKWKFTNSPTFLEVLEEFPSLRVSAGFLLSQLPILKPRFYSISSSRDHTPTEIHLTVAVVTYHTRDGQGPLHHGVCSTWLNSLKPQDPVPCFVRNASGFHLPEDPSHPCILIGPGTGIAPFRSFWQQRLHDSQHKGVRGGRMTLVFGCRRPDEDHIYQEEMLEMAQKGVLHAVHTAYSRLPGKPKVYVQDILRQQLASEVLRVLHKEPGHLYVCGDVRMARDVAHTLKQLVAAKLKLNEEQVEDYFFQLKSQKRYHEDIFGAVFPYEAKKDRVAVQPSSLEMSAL

`CC1=CC=CN2CC(C(=O)c3ccccc3)CN=C12` (stereo not given): the Activity in data set [1] was determined as 92%; in data set [2], 103%.
`CC1=CC=CN2CC(C(=O)c3ccc(C)cc3)CN=C12` (stereo not given): the values for the Activity in data set [1] and in data set [2] were 93% and 100%, respectively. This molecule displayed a logD in data set [3] of 1.6.
On to `CC1=CC=CC2=NCC(C(=O)c3ccc4cc(C)ccc4c3)CN12` (stereo not given), for which the Activity in data set [4] is 88%; in data set [5] it was 75%. Also, in data set [3], the log distribution coefficient (logD) is 2.1.
In the same order, the values of `COc1ccc2cc(C(=O)C3CN=C4C=CC=C(C)N4C3)ccc2c1` (stereo not given) are 80%, 6% and 1.9.
With `CC1=CC=CC2=NCC(C(=O)c3ccc(-c4ccccc4)cc3)CN12` (stereo not given), the figures for the Activity in data set [4] and in data set [5] were 86% and 20%, respectively. The logD in data set [3] is 2.1.
On to `COc1ccc(C(=O)C2CN=C3C=CC=CN3C2)cc1OC` (stereo not given), for which the Activity in data set [1] stood at 91%; in data set [2] it was 123%. Besides, in data set [3], the logD is 1.4.
For `COc1ccc2cc(C(=O)C3CN=C4C=C(C)C=C(C)N4C3)ccc2c1` (stereo not given), the Activity came to 95% in data set [4] and 121% in data set [5]. The molecule further registered a logD in data set [3] of 1.9.
As for `COc1cc(C(=O)C2CN=C3C=CC=CN3C2)cc(OC)c1OC` (stereo not given), the results for the Activity in data set [1] and in data set [2] were 86% and 105%, respectively.
For the molecule `COc1ccc(C(=O)C2CN=C3C=CC=CN3C2)cc1` (stereo not given), the Activity in data set [1] is 90%; in data set [2], 100%. This molecule came in with a logD in data set [3] of 1.5.
The matching figures for `CC1=CC=CC2=NCC(C(=O)c3ccccc3)CN12` (stereo not given): 93%, 104% and 1.5.
`CCOc1ccc(C(=O)C2CN=C3C=C(C)C=CN3C2)cc1` (stereo not given): the Activity in data set [1] worked out at 87%; in data set [2] it was 97%.
